The target of assay [1] is T1, Histamine H4 receptor (Homo sapiens, UniProt Q9H3N8). Put plainly: Antagonist activity at human histamine H4 receptor expressed in human SK-N-MC cells assessed as inhibition of forskolin-stimulated cAMP accumulation after 6 hrs. It is filed as functional, cell-based. As to conditions: read-out: pA2 (converted). The method, boiled down: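 pA2 format on SK-N-MC cells carrying a CRE-controlled β-galactosidase reporter. Cells were preincubated with compound for 10 min, then with histamine agonist for 10 min, then forskolin was added, followed by 6 h at 37 °C. Lysis used phosphate/Mg/Mn buffer at pH 8 with Triton X-100 and β-mercaptoethanol. Chlorophenol red β-D-galactopyranoside turnover was read at 570 nm.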

Assay [2] addresses T1, Histamine H4 receptor. As to the kind of experiment: Agonist activity at human histamine H4 receptor expressed in human SK-N-MC cells assessed as effect on forskolin-induced cAMP accumulation after 6 hrs. It is filed as functional, cell-based. The method, boiled down:
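SK-N-MC cells with CRE-driven β-galactosidase reporter. Compound added to medium for 10 min at room temperature, then forskolin (5 µM final), 6 h at 37 °C. Chlorophenol red β-D-galactopyranoside substrate read at A570. α set against histamine (full agonist) = 1.0.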
(Changes in cAMP serve as a functional read-out for many G protein-coupled receptors.)

Assay [3] deals with T1, Histamine H4 receptor. As to the kind of experiment: Displacement of [3H]histamine from human histamine H4 receptor. Background: Loss of bound radioactivity is the signal in a displacement assay; it reports binding, not function.
In assay [4] the target is T1, Histamine H4 receptor. As to the kind of experiment: Agonist activity at human histamine H4 receptor expressed in human SK-N-MC cells assessed as effect on forskolin-induced cAMP accumulation after 6 hrs relative to histamine. It is filed as functional, cell-based. Summed up: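 SK-N-MC cells expressing human H4 receptor with a cAMP-responsive-element β-galactosidase reporter. Compound incubated 10 min at room temperature, then forskolin (5 µM final), then 6 h at 37 °C. Cells frozen overnight at -40 °C, lysed in phosphate buffer pH 8, chlorophenolred β-D-galactopyranoside substrate added, absorbance read at 570 nm. α calculated relative to histamine (full agonist) set as 1.0.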

Some results are limits rather than exact numbers.

T1 sequence (Q9H3N8 whole entry): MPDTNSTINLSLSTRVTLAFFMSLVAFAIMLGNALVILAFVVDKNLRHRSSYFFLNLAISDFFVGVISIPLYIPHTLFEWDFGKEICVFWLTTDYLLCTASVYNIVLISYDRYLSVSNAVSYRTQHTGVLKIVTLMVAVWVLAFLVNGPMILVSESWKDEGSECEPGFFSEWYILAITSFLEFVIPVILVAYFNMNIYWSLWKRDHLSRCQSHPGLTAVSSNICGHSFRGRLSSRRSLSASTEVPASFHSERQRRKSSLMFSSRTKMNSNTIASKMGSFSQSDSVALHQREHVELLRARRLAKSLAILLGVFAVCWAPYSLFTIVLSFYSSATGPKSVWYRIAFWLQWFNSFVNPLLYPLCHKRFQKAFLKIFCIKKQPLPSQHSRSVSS

`CN1CCN(c2cc(N)nc(N3CCCC3)c2)CC1`: the Kb on Histamine H4 receptor [1] is 20 nM. Moreover, at Histamine H4 receptor [2], the EC50 – broadly, the concentration at which the effect is half-maximal – is above 10000 nM. Affinity on Histamine H4 receptor [3] was put at a Ki of 100 nM.

Take `CN[C@@H]1CCN(c2cc(N)nc(NC(C)C)c2)C1`: on Histamine H4 receptor [1], the Kb was 1.58 nM. The EC50 at Histamine H4 receptor [2] was above 10000 nM. Also, the Ki (in general, the dissociation constant of the complex between target and ligand, obtained from inhibition or displacement) at Histamine H4 receptor [3] was determined as 3 nM.

Take `CC(C)Nc1cc(N2CCN(C)CC2)nc(N)n1`: at Histamine H4 receptor [4], the Alpha max is 0.57. Also, at Histamine H4 receptor [2], the EC50 worked out at 12 nM. The Ki on Histamine H4 receptor [3] was found to be 3 nM.

As for `CN[C@@H]1CCN(c2cc(N)nc(N(C)C(C)C)n2)C1`, affinity on Histamine H4 receptor [3] was put at a Ki of 140 nM.

For the compound `CN1CCN(c2cc(NCCO)nc(N)n2)CC1`, the Ki on Histamine H4 receptor [3] came out at 25 nM.

Consider `CC(C)CNc1nc(N)cc(N2CCN(C)CC2)n1`, for which the Alpha max on Histamine H4 receptor [4] came out at 0.71. Moreover, the EC50 on Histamine H4 receptor [2] stood at 86 nM. Further, the affinity at Histamine H4 receptor [3] corresponds to a Ki of 15 nM.

On to `Nc1nc(N2CCCC2)cc(N2CCNCC2)n1`, for which the EC50 on Histamine H4 receptor [2] is above 10000 nM. The Ki at Histamine H4 receptor [3] was 8 nM.

`CN[C@@H]1CCN(c2cc(N)nc(NCC(C)C)c2)C1`: on Histamine H4 receptor [1], the Kb is 1.58 nM. In addition, at Histamine H4 receptor [2], the EC50 was above 10000 nM. The compound further came in with a Ki at Histamine H4 receptor [3] of 0.2 nM.

In the case of `CN[C@@H]1CCN(c2cc(N(C)C(C)C)nc(N)n2)C1`, the affinity on Histamine H4 receptor [3] corresponds to a Ki of 51 nM.

On to `CN[C@@H]1CCN(c2cc(N)nc(NC3CCCC3)c2)C1`, for which the EC50 at Histamine H4 receptor [2] was above 10000 nM. At Histamine H4 receptor [3], this compound returned a Ki of 0.9 nM.

On to `CC(C)CNc1cc(N2CCN(C)CC2)nc(N)n1`, for which the Kb on Histamine H4 receptor [1] is 1.26 nM. Further, the EC50 at Histamine H4 receptor [2] was above 10000 nM. This compound also returned a Ki on Histamine H4 receptor [3] of 2 nM.

As for `CN[C@@H]1CCN(c2cc(N)nc(NCC(C)(C)C)c2)C1`, at Histamine H4 receptor [3], the affinity corresponds to a Ki of 0.04 nM.

Regarding `CC(C)N(C)c1cc(N2CCN(C)CC2)cc(N)n1`, the Ki on Histamine H4 receptor [3] was 189 nM. This Ki lies about 4700-fold higher than the previous one.

The compound `Nc1nc(N2CCCC2)cc(N2CC3CCCNC3C2)n1` (racemic) showed a Ki at Histamine H4 receptor [3] of 40 nM.

Consider `CC(C)N(C)c1cc(N2CCN(C)CC2)nc(N)n1`, for which the EC50 on Histamine H4 receptor [2] was above 10000 nM. Also, the affinity at Histamine H4 receptor [3], expressed as Ki, was 24 nM.

As for `CC(C)N(C)c1nc(N)cc(N2CCN(C)CC2)n1`, at Histamine H4 receptor [3], the affinity, expressed as Ki, was 853 nM.

In turn, `CN1CCN(c2cc(N)nc(NCc3ccccc3)c2)CC1` displayed a Ki at Histamine H4 receptor [3] of 148 nM.

`CN[C@@H]1CCN(c2cc(N3CCCC3)nc(N)n2)C1`: the Kb on Histamine H4 receptor [1] is 7.94 nM. Further, the EC50 on Histamine H4 receptor [2] was above 10000 nM. For the same compound, the Ki at Histamine H4 receptor [3] turned out to be 36 nM.

For `CN1CCN(c2cc(N)nc(N3CCCC3)n2)CC1`, on Histamine H4 receptor [3], the affinity corresponds to a Ki of 132 nM.

`CN[C@@H]1CCN(c2cc(N)nc(NCc3ccccc3)n2)C1`: on Histamine H4 receptor [3], the affinity, expressed as Ki, was 69 nM.

For `CC(C)Nc1nc(N)cc(N2CCN(C)CC2)n1`, on Histamine H4 receptor [3], the Ki was found to be 162 nM. This Ki is about 2.3-fold higher than that of the compound before.

Take `CN[C@@H]1CCN(c2cc(N)nc(NCC(C)C)n2)C1`: at Histamine H4 receptor [1], the Kb is 1.58 nM. Besides, the half-maximal effective concentration (EC50) at Histamine H4 receptor [2] was above 10000 nM. At Histamine H4 receptor [3], the inhibition constant (Ki) was found to be 1 nM.

Take `CN1CCN(c2cc(NC3CCCC3)nc(N)n2)CC1`: the Alpha max on Histamine H4 receptor [4] was 0.46. Besides, the EC50 on Histamine H4 receptor [2] is 101 nM. For the same compound, the affinity on Histamine H4 receptor [3] corresponds to a Ki of 1 nM.

Consider `CN[C@@H]1CCN(c2cc(NC(C)C)nc(N)n2)C1`, for which, on Histamine H4 receptor [1], the Kb was 10 nM. At Histamine H4 receptor [2], the EC50 was above 10000 nM. This compound also returned a Ki on Histamine H4 receptor [3] of 3 nM.

Turning to `CN[C@@H]1CCN(c2cc(N)nc(N(C)C(C)C)c2)C1`, the Ki at Histamine H4 receptor [3] worked out at 29 nM.

For `CN1CCN(c2cc(NCc3ccccc3)nc(N)n2)CC1`, on Histamine H4 receptor [3], the inhibition constant (Ki) amounted to 20 nM.

For the compound `CN[C@@H]1CCN(c2cc(NC3CCCC3)nc(N)n2)C1`, at Histamine H4 receptor [1], the Kb was 0.398 nM. Further, the EC50 at Histamine H4 receptor [2] is above 10000 nM. The affinity on Histamine H4 receptor [3] corresponds to a Ki of 9 nM.

On Histamine H4 receptor [3], `CN[C@@H]1CCN(c2cc(NCc3ccccc3)nc(N)n2)C1` returned a Ki of 58 nM.

`Nc1nc(N2CCCC2)cc(N2CC[C@@H](N)C2)n1` registered a Ki on Histamine H4 receptor [3] of 64 nM. The Ki values of the last two compounds are within 1.5-fold of each other.

Turning to `CN1CCN(c2cc(N)nc(NC3CCCC3)n2)CC1`, the Alpha max at Histamine H4 receptor [4] was 0.63. Moreover, the 50% effective concentration (EC50) at Histamine H4 receptor [2] turned out to be 16 nM. The compound also came in with a Ki at Histamine H4 receptor [3] of 10 nM.

Regarding `CN[C@@H]1CCN(c2cc(NCCO)nc(N)n2)C1`, the Ki at Histamine H4 receptor [3] amounted to 44 nM.

Consider `CC(C)Nc1cc(N2CCN(C)CC2)cc(N)n1`, for which the Alpha max at Histamine H4 receptor [4] came to 0.6. Besides, at Histamine H4 receptor [2], the EC50 was 533 nM. For the same compound, on Histamine H4 receptor [3], the inhibition constant Ki amounted to 28 nM.

On to `CN1CCN(c2cc(N)nc(NCC(C)(C)C)c2)CC1`, for which affinity on Histamine H4 receptor [3] was put at a Ki of 0.3 nM.

On to `CN[C@@H]1CCN(c2cc(N)nc(NCCO)n2)C1`, for which the inhibition constant Ki at Histamine H4 receptor [3] is 255 nM. Against the preceding compound, the Ki is about 850-fold higher.

In the case of `CN[C@@H]1CCN(c2cc(N)nc(NC3CCCC3)n2)C1`, the Kb on Histamine H4 receptor [1] was 12.6 nM. Moreover, the EC50 on Histamine H4 receptor [2] was above 10000 nM. The compound further yielded a Ki on Histamine H4 receptor [3] of 6 nM.

In the case of `CC(C)CNc1cc(N2CCN(C)CC2)cc(N)n1`, on Histamine H4 receptor [4], the Alpha max stood at 0.51. Besides, on Histamine H4 receptor [2], the EC50 came to 50 nM. Further, the Ki at Histamine H4 receptor [3] was 2 nM.

`CN[C@@H]1CCN(c2cc(N)nc(NC(C)C)n2)C1`: at Histamine H4 receptor [1], the Kb is 12.6 nM. Further, the EC50 at Histamine H4 receptor [2] was above 10000 nM. Also, at Histamine H4 receptor [3], the affinity corresponds to a Ki of 6 nM.

`CN1CCN(c2cc(N)nc(NCCO)n2)CC1`: the Ki at Histamine H4 receptor [3] stood at 1160 nM. This lies in the single-digit micromolar range.

Compound `CN[C@@H]1CCN(c2cc(N)nc(N3CCCC3)n2)C1` returned an inhibition constant (Ki) at Histamine H4 receptor [3] of 127 nM.

The compound `CN1CCN(c2cc(N)nc(NCc3ccccc3)n2)CC1` had a Ki on Histamine H4 receptor [3] of 1080 nM.

Turning to `CN1CCN(c2cc(N3CCCC3)nc(N)n2)CC1`, on Histamine H4 receptor [1], the Kb is 2 nM. The EC50 on Histamine H4 receptor [2] is above 10000 nM. Moreover, the Ki on Histamine H4 receptor [3] worked out at 6 nM.

`CN[C@@H]1CCN(c2cc(N)nc(N3CCCC3)c2)C1`: on Histamine H4 receptor [1], the Kb is 15.8 nM. Also, the EC50 at Histamine H4 receptor [2] was above 10000 nM. The Ki on Histamine H4 receptor [3] amounted to 77 nM.

As for `CN[C@H]1CCN(c2cc(N3CCCC3)nc(N)n2)C1`, the Ki on Histamine H4 receptor [3] was 83 nM. This lies in the double-digit nanomolar range.

For `CN[C@@H]1CCN(c2cc(N)nc(NCc3ccccc3)c2)C1`, affinity on Histamine H4 receptor [3] was put at a Ki of 50 nM.

In the case of `CN1CCN(c2cc(N)nc(NC3CCCC3)c2)CC1`, the Alpha max on Histamine H4 receptor [4] is 0.73. In addition, the EC50 on Histamine H4 receptor [2] worked out at 11 nM. Further, the Ki on Histamine H4 receptor [3] stood at 3 nM.

(Values after ChEMBL document CHEMBL1770114, “Triamino pyrimidines and pyridines as histamine H(4) receptor modulators” (Bioorg Med Chem Lett, 2011).)
